The values that follow come from paper PMC3582387 (Chemistry & biology, 2012).

Data set [1] concerns MCL-1-rescued p185+Arf−/−/Mcl-1-deleted B-ALL cells. In words: Cell viability. The format is cell-based, murine. Summed up: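 B-ALL cells come from Mcl-1f/f Arf−/− mouse marrow transformed with BCR-ABL(p185)-IRES-luciferase. They were stably transduced with MSCV-Puro-Mcl-1, and endogenous Mcl-1 was then deleted with MSCV-Cre-IRES-GFP; cells are kept in RPMI 1640/10% FBS. Cells (4×10^4/well) get serial dilutions of test compound or 0.4% DMSO in DMEM at 37 °C, with CellTiter-Glo luminescence read at 24 h. Data are normalized to vehicle; runs are at least duplicate and repeated twice with independent cultures.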

Data set [2] has as its system wild-type MEFs. The experiment in a line: Caspase 3/7 activation, wild-type MEFs. The format is cell-based, mouse. The settings on record: 8 h. Summed up:
(§1)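 Wild-type or Bax−/−Bak−/− mouse embryonic fibroblasts are kept in high-glucose DMEM with 10% FBS, penicillin/streptomycin, 2 mM L-glutamine, 50 mM HEPES, non-essential amino acids and 50 µM β-mercaptoethanol. Cells are seeded at 5×10^3/well for 24 h, then given serial dilutions of test compound or vehicle (0.4% DMSO). Caspase-Glo 3/7 reagent is added at 8 h and luminescence is read.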

Data set [3] addresses T1, MCL-1ΔNΔC (Homo sapiens, UniProt Q07820). The experiment in a line: Competitive FP assay against the FITC-BID BH3/MCL-1ΔNΔC interaction. The format is binding.
Data set [4] concerns Bax−/−Bak−/− MEFs. The experiment in a line: Cell viability, Bax−/−Bak−/− MEFs. The class given is cell-based, mouse. The settings on record: same dose range as leukemia cells, 24 h. Summed up:
(§2)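 MEFs (wild-type or Bax−/−Bak−/−) are maintained in supplemented high-glucose DMEM (10% FBS, antibiotics, L-glutamine, HEPES, β-mercaptoethanol). They are plated at 5×10^3 cells/well and allowed 24 h before exposure to serially diluted test compound, with 0.4% DMSO as vehicle. Viability is read as CellTiter-Glo luminescence after 24 h of treatment.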

In data set [5] the target is T1, MCL-1ΔNΔC. In words: Competitive FP assay against the FITC-MCL-1 SAHBA/MCL-1ΔNΔC interaction. The class given is binding.
The target in data set [6] is T1, MCL-1ΔNΔC. In words: BAX-mediated liposomal release assay, suppression by MCL-1ΔNΔC. The settings on record: 20 nM tBID, 250 nM BAX. The class given is biochemical.
The subject of data set [7] is wild-type MEFs. The experiment in a line: Cell viability, wild-type MEFs. The class given is cell-based, mouse. As to conditions: same dose range as leukemia cells, 24 h. Summed up: as §2
Data set [8] concerns BCL-XL-rescued p185+Arf−/−/Mcl-1-deleted B-ALL cells. In words: Cell viability. The class given is cell-based, murine.
Data set [9] concerns Bax−/−Bak−/− MEFs. The experiment in a line: Caspase 3/7 activation, Bax−/−Bak−/− MEFs. The format is cell-based, mouse. As to conditions: 8 h. An outline of the steps:
as §1

For data set [10], the system named is BCL-XL-rescued p185+Arf−/−/Mcl-1-deleted B-ALL cells. In words: Caspase 3/7 activation. The format is cell-based, murine. As to conditions: 8 h post-treatment.
The next data set has as its target MCL-1/BAK complex (Mus musculus, UniProt P97287). In words: Co-immunoprecipitation of MCL-1/BAK complex in MCL-1-reconstituted B-ALL cells. The format is cell-based, murine. As to conditions: 6 h incubation. Summed up:
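MCL-1-reconstituted Mcl-1-deleted B-ALL cells (5×10^6) were given vehicle or test compound for 6 h. Lysate was precleared on protein A/G, then taken with anti-MCL-1 overnight at 4°C plus A/G beads for 1 h. After three washes and elution at 90°C, SDS-PAGE/Western probed MCL-1 and BAK.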

The target in another data set is BCL-XLΔC (Homo sapiens, UniProt Q07817). In words: Competitive FP assay against the FITC-BID BH3/BCL-XLΔC interaction. The class given is binding.
The subject of data set [11] is MCL-1-rescued p185+Arf−/−/Mcl-1-deleted B-ALL cells. The experiment in a line: Caspase 3/7 activation. The class given is cell-based, murine. The settings on record: 8 h post-treatment. An outline of the steps:
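Mcl-1-floxed Arf−/− mouse marrow was transformed with p185-IRES-luciferase, stably rescued with MSCV-Puro-Mcl-1, and endogenous Mcl-1 was deleted via MSCV-Cre-IRES-GFP. Cells were kept in supplemented RPMI 1640 and seeded at 4×10^4/well. Serial dilutions of test compound or vehicle (0.4% DMSO) were added in DMEM at 37°C. Caspase-Glo 3/7 luminescence was read at 8 h. Values were normalized to vehicle (mean ± SEM, ≥duplicate, two independent cultures).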

T1 sequence (Q07820 172-327, stated change not applied): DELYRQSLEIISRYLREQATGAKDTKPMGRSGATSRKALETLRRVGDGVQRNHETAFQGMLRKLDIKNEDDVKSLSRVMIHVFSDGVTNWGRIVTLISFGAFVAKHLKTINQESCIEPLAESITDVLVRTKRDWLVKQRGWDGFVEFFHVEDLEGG
Sequence of BCL-XLΔC (Q07817 1-212 limits assumed, stated change not applied): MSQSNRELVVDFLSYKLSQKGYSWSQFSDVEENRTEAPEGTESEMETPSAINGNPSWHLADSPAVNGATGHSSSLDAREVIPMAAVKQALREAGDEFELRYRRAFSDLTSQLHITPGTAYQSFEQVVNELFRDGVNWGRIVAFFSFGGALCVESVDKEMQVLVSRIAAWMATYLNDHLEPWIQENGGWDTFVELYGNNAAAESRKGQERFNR
Sequence of MCL-1/BAK complex (P97287 whole entry, one chain of several): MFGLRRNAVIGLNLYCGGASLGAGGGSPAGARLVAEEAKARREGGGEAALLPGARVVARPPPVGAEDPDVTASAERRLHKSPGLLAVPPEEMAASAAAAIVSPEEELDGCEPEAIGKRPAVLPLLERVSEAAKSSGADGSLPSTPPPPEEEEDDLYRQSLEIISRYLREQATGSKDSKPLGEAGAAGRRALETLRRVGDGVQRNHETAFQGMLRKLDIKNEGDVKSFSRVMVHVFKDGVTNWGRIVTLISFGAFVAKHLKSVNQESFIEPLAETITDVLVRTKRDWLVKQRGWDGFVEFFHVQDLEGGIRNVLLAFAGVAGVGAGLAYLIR

The term IC50 denotes the concentration needed to halve the response being measured. Consider `CN(C)CC[C@H](CSc1ccccc1)Nc1ccc(S(=O)(=O)NC(=O)c2ccc(N3CCN(Cc4ccccc4-c4ccc(Cl)cc4)CC3)cc2)cc1[N+](=O)[O-]` [ABT-737, reference compound], for which the “Effect on viability of MCL-1-dependent cells (in words)” value in data set [1] (CellTiter-Glo at 24 h) is “no effect on the MCL-1-dependent cells”. In the data set with wild-type MEFs [2], the “Caspase 3/7 activation in wild-type MEFs” value is given as “no observed caspase 3/7 activation”. Besides, the “Competition with FITC-BID BH3 for MCL-1ΔNΔC binding (in words)” value at MCL-1ΔNΔC [3] is reported as “showed no activity toward MCL-1ΔNΔC”. The “Effect on viability of Bax−/−Bak−/− MEFs” value with Bax−/−Bak−/− MEFs [4] is on record as “no significant effect”. Moreover, at MCL-1ΔNΔC [5], the “Competition with FITC-MCL-1 SAHBA for MCL-1ΔNΔC binding (in words)” value is reported as “had no effect”. Moreover, the “Blockade of MCL-1ΔNΔC suppression of tBID-induced BAX activation (liposomal release)” value on MCL-1ΔNΔC [6] is “had no effect on MCL-1ΔNΔC activity”. Moreover, the “Effect on viability of wild-type MEFs” value with wild-type MEFs [7] was “no significant effect”. Also, the IC50 in [8] (Mus musculus, 24 h, read-out: IC50, cell viability of BCL-XL-dependent cells) came out at 1.6 µM. For the same compound, in the data set with Bax−/−Bak−/− MEFs [9], the “Caspase 3/7 activation in Bax−/−Bak−/− MEFs” value is “no observed caspase 3/7 activation”. Also, in [10], the “Caspase 3/7 activation in BCL-XL-dependent cells” value was “dose-responsive caspase 3/7 activation”.
`Cc1cs/c(=N\C2CCCCC2)n1/N=C/c1ccc(O)c(O)c1O` [MIM1, 4-((E)-(((Z)-2-(cyclohexylimino)-4-methylthiazol-3(2H)-yl)imino)methyl)benzene-1,2,3-triol]: the IC50 in data set [1] (Mus musculus, 24 h, read-out: IC50, cell viability of MCL-1-dependent cells) is 4.2 µM; at MCL-1ΔNΔC [3], 4.8 µM; at BCL-XLΔC, greater than 50 µM. Moreover, in the data set with wild-type MEFs [2], the “Caspase 3/7 activation in wild-type MEFs” value is given as “no observed caspase 3/7 activation”. In addition, the “Fold difference of IC50 for MCL-1ΔNΔC versus IC50 of ABT-737 for BCL-XLΔC” value on MCL-1ΔNΔC [3] (competition with FITC-BID BH3, MIM1 less potent) is listed as 7.5 fold. At MCL-1/BAK complex, the “Dissociation of the inhibitory MCL-1/BAK complex (co-immunoprecipitation)” value is “dose-dependent dissociation of the inhibitory MCL-1/BAK complex”. The “Effect on viability of Bax−/−Bak−/− MEFs” value with Bax−/−Bak−/− MEFs [4] was “no significant effect”. Further, in data set [11], the “Caspase 3/7 activation in MCL-1-dependent cells” value is “dose-dependent induction of caspase 3/7 activity”. Also, on MCL-1ΔNΔC [6], the “Blockade of MCL-1ΔNΔC suppression of tBID-induced BAX activation (liposomal release)” value is listed as “preventing BAX suppression by MCL-1ΔNΔC”. In addition, the “Effect on viability of wild-type MEFs” value in the data set on wild-type MEFs [7] was “no significant effect”. The “Effect on viability of BCL-XL-dependent cells (in words)” value in data set [8] (CellTiter-Glo at 24 h) is given as “little to no effect on the BCL-XL-dependent cells”. Besides, in the data set on Bax−/−Bak−/− MEFs [9], the “Caspase 3/7 activation in Bax−/−Bak−/− MEFs” value is listed as “no observed caspase 3/7 activation”.
